Publication PMC4269301 (International journal of peptide research and therapeutics, 2014)

How the values were obtained:
[1] = tested on: GRK site pS-(355,356) of the β2AR in WT-β2AR cells; assay: Intact-cell GRK site phosphorylation of the β2AR; format: cell-based; conditions: 100 μM, 20 min pretreatment, 20 nM ISO
[2] = tested on: adenylyl cyclase (AC); assay: Adenylyl cyclase activity in membranes from WT-β2AR cells; format: biochemical; conditions: 100 μM peptide, 10 min, 30 °C
[3] = tested on: PKA site pS-262 of the β2AR in WT-β2AR cells; assay: Intact-cell PKA site phosphorylation of the β2AR; format: cell-based; conditions: 100 μM, 20 min pretreatment, 20 nM ISO
Procedure, shortened: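 HEK293 cells stably expressing FLAG-β2AR (2–4 pmol/mg) on poly-L-lysine; 20 min with 100 μM TAT-tagged peptide, TAT or DMSO, then 20 nM ISO in 0.1 mM ascorbate/1 mM thiourea pH 7, or carrier, 5 min at 37 °C. Lysates on 12 % SDS-PAGE, immunoblot anti-pS262, reprobed anti-C-tail for normalisation. ≥4 experiments in duplicate, % of control.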

CC(=O)NCC(=O)N[C@@H](CCCNC(=N)N)C(=O)N[C@@H](CCCCN)C(=O)N[C@@H](CCCCN)C(=O)N[C@@H](CCCNC(=N)N)C(=O)N[C@@H](CCCNC(=N)N)C(=O)N[C@@H](CCC(N)=O)C(=O)N[C@@H](CCCNC(=N)N)C(=O)N[C@@H](CCCNC(=N)N)C(=O)N[C@@H](CCCNC(=N)N)C(=O)N1CCC[C@H]1C(=O)N1CCC[C@H]1C(=O)N[C@@H](CCC(N)=O)C(N)=O [TAT]
Effect on GRK phosphorylation of β2AR in intact cells [1]: did not inhibit
Effect on ISO-stimulated AC activity ([2]; 1 μM ISO): without effect
Effect on FSK-stimulated AC activity ([2]; 20 μM FSK): without effect
Effect on PKA site (S262) phosphorylation of the β2AR in intact cells [3]: did not inhibit
